# An excerpt weighted towards active compounds, which were near 3.9% of everything screened.
# OX1R antag-1: antagonists of human orexin 1 receptor (OX1R); OX1R-expressing cells, FRET antagonist read-out; Orexin/Hypocretin receptor type 1 (Homo sapiens), O43613; inhibition, % at 6.6 µM; 1.8% of 330,000 active; in the data active = inhibition mostly above about 38%, no sharp cut-off; inactive = mostly below about 40%;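 also: 0% = agonist challenge alone and 100% = reference antagonist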
# TAAR1 agonist: human TAAR1 agonists, primary screen, Fluo-8 calcium fluorescence, CHO RD-HGA16 cells; vehicle wells 0%, saturating PEA agonist 100%; activation, % at 3 µM; 0.99% of 360,000 active; AID 624467, 2012;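 active = activation above the mean activation of all test compounds in the run plus 3 SD, cut at about 38% in these data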
# Target sequence (Q96RJ0 whole entry, looked up): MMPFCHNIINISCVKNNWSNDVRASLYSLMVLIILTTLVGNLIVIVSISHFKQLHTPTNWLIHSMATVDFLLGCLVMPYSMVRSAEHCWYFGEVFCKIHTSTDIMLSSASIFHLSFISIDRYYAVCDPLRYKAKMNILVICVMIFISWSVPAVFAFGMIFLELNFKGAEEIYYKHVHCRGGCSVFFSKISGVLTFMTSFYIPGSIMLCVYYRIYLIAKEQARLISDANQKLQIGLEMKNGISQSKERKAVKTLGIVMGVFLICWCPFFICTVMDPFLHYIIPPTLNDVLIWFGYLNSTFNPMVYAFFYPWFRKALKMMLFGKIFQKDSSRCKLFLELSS
#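 Repeats: no replicates (n 1) | Material: CHO-derived RD-HGA16 cells with stable Gα16 and human TAAR1 | Technique: Kinetic Fluo-8 calcium fluorescence | Schedule: 17-24 h seeding, 75 min 37 °C dye, 30 min RT | Evaluation: % activation from peak over basal fluorescence ratio, DMSO-to-PEA scaled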
# CHO parental Ca: ATP-evoked calcium signal inhibitors, parental CHO, primary screen, counter-screen for OX1R antagonist project, cell-based, fluorescence, Fluo-8 calcium dye; AID 463079, 2010; parental CHO-K1, ATP-induced calcium, Fluo-8 fluorescence; inhibition, % at 5.6 µM; 0.63% of 330,000 active;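 active = inhibition above that plate's mean sample inhibition plus 3 SD, cut at about 26% in these data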;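 also: 0% = ATP-challenged DMSO wells and 100% = DMSO wells without ATP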
#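 Material: parental CHO cells / Compound: single nominal dose of 5.6 µM per compound / Signal: Fluo-8 fluorescence / Replicates: singlicate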
# TAAR1 antag: human TAAR1 antagonists, primary screen, Fluo-8 calcium fluorescence, CHO RD-HGA16 cells. 1.5% of 360,000 active. Trace amine-associated receptor 1 (Homo sapiens), Q96RJ0. inhibition, % at 3 µM. antagonist;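 active = inhibition above a per-plate cutoff, the mean inhibition of test compounds on that plate plus 3 SD, cut at about 49% in these data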;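 also: 0% = DMSO plus EC80 beta-PEA response and 100% = DMSO alone without agonist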
#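 Test system – hTAAR1-expressing CHO RD-HGA16 cells, Gα16-coupled · Also added – β-PEA at EC80 concentration, post-compound challenge · Compound – 3 µM, single point · Incubation – dye loading 75 min at 37 °C, then 30 min room temperature · Measured by – Fluo-8 intracellular calcium dye fluorescence, real-time kinetic reads · Benchmarks – vehicle and agonist controls · Replicates – singlicate, one well per test compound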
# OX1R antag-2: OX1R (HCRTR1) antagonists, primary screen, fluorescence, CHO/OX1R cells, Fluo-8 calcium, orexin A; Fluo-8 calcium fluorescence; inhibition, % at 5 µM; 0.43% of 330,000 active;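 active = inhibition above its plate's threshold, mean inhibition of all tested compounds on the plate plus 3 SD, cut at about 37% in these data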;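 also: 0% = orexin A challenge wells and 100% = SB-334867-A antagonist wells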
# Starred values were filed as active, the others as inactive; nt = no result given.
SMILES,OX1R antag-1,TAAR1 agonist,CHO parental Ca,TAAR1 antag,OX1R antag-2
O=C(NCCN1CCN(c2ccc([N+](=O)[O-])cc2)CC1)NCc1ccccc1,34*,13,1,-3,-12
O=C(NC(NC(=S)Nc1ccc(Cl)cc1Cl)C(Cl)(Cl)Cl)c1cccc([N+](=O)[O-])c1 (centres undefined),26,15,41*,-10,42*
Cc1ccc2nc(-c3ccc(CN4CCC5(CC4)CNc4ccccc45)cc3)c(-c3ccccc3)nc2c1,nt,0,nt,22,nt
CN(C(=O)c1ccc(NC(=O)C2CCN(C(=O)OC(C)(C)C)CC2)cc1)C1CC1,6,5,-2,-1,-4
Cc1cc(C)cc(NC(=S)NCCSc2ccc(Cl)cc2)c1,25,15,-5,57*,-18
CN(C)S(=O)(=O)c1ccc(C(=O)NN2C(=O)NC3(CCCCC3)C2=O)cc1,nt,6,nt,-10,nt
Fc1cccc(Cc2c(-c3ccco3)nc3ccc(Br)cn23)c1,nt,-2,nt,-19,nt
N#CC(C#N)=NNc1ccc(S(=O)(=O)N2CCCCC2)cc1,57*,12,-15,-2,1
O=C(NCCN1CCN(Cc2ccccc2)CC1)Nc1cc(Cl)cc(Cl)c1,5,44*,-2,23,-15
CC(C)[C@H](NC(=O)C1CC1)C(=O)N1CCC[C@H]1C(=O)NCc1ccccc1,nt,0,nt,-6,nt
CC1=C(C(=O)N2CCCCCC2)CC(CC(=O)NC2CC2)C(=O)N1Cc1ccccc1 (centres undefined),nt,5,nt,-8,nt
Cc1[nH]c2ccccc2c1/C=N/Nc1ccccc1[N+](=O)[O-],67*,-2,-18,-34,2
CCN(CCCNC(=O)CCc1nc(-c2ccc(OC)cc2)no1)c1cccc(C)c1,55*,3,-7,9,29
CCO[C@H]1OC(C(=O)NCc2ccccc2)=C[C@@H](c2cn(C(C)=O)c3ccccc23)[C@@H]1CCCO,18,45*,-4,18,-15
O=C(Cc1ccc(S(=O)(=O)N2CCOCC2)s1)Nc1cc(C(F)(F)F)cc(C(F)(F)F)c1,5,6,-2,21,6
CO/N=C/c1ccc(N2CCN(C(=O)c3ccc(F)cc3)CC2)c([N+](=O)[O-])c1,10,38*,-2,39,-5
O=C1COc2ccc(C(=O)COC(=O)CCCOc3ccccc3)cc2N1,nt,30,nt,38,nt
CCO[C@@H]1OC(C(=O)N2CCN(Cc3ccc4c(c3)OCO4)CC2)=C[C@H](c2ccc(Br)cc2)[C@H]1CCCO,17,12,17,49*,-7
CC1CCCN(C(=O)COC(=O)CSc2ccc(C(N)=O)cc2[N+](=O)[O-])C1 (centres undefined),74*,1,-15,9,-16
O=S(=O)(Cc1ccc(Cl)cc1)Oc1ccc(Cl)cc1,nt,0,nt,55*,nt
CN(C)c1ccc(CC(=O)N2CCCCC2c2cc(C(=O)Nc3ccccc3)no2)cc1 (centres undefined),nt,2,nt,-2,nt
CCC(C)Sc1ccc(-c2nc3ccc(C)cn3c2NC2CCCCC2)cc1 (centres undefined),34,nt,-36,nt,-34
Cc1ccccc1C(=O)Nc1ccccc1C(=O)NCc1ccccc1,14,8,-17,49*,1
CCN(CC(=O)Nc1ccc(NC(C)=O)cc1)C(=O)c1ccc2ccccc2c1,15,5,-12,-30,-30
C=CCN(C(=O)c1csnn1)C(C(=O)NC1CCCC1)c1ccc(Cl)cc1 (centres undefined),69*,-3,-15,-5,-18
COc1cccc(C(c2nnnn2Cc2ccccc2)N2CCN(C3CCCC3)CC2)c1OC (centres undefined),15,24,1,53*,-25
CCOC(=O)COc1c(/C=N\O)cc(Cl)cc1OC,13,1,-9,-9,4
